# Bioassay records from PubChem.
# HIF act – HIF pathway transcriptional activation. 300,000 compounds, 0.32% hits. activation, % at 7.5 µM (by protocol). U2OS HRE-luciferase reporter, luminescence; normalized: DMSO 0%, desferrioxamine 100%;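 active = mean activation of at least 10% of the iron chelator positive control signal, with at least half of replicates also reaching 10%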
# proCasp7 act – counter-screen: procaspase-7 (human) activation; P55210; recombinant procaspase-7, Ac-DEVD-pNA absorbance 405 nm; D23A/D198A/D206A triple mutant, cannot self-cleave; scale: DMSO 0, 5 µM enzyme 100; activation, % at 8.5 µM; 330,000 compounds, 0.093% hits; AID 463210;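 active = percent activation above the screen-wide mean plus 3 SD, cut at about 25% in these data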
#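 Assay system: Uncleavable procaspase-7 mutant enzyme / Input: 2 µM procaspase-7 mutant as dispensed / Dosing: single nominal 8.5 µM compound dose, 0.8% DMSO final / Timing: 1 h enzyme–compound preincubation and 2 h substrate reaction, both 25 °C / Detection: p-Nitroaniline absorbance at 405 nm, read at 0 and 120 min / Replication: singlicate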
# procasp3 activ – procaspase-3 (human) activation; recombinant procaspase-3 D3A, Ac-DEVD-pNA absorbance 405 nm; activation, % at 8.5 µM; 330,000 compounds, 0.11% hits;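 active = activation above the mean of all tested compounds plus 3 SD, cut at about 21% in these data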;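 note: 0% = DMSO alone and 100% = DMSO wells spiked with extra 5 µM PC-3 D3A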
#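 Evaluation: percent activation relative to control range; Material: Procaspase-3 D3A mutant, all three cleavage aspartates alanine; Compound: single dose, 8.5 µM nominal compound, 0.8% DMSO; Replication: one well per compound; Signal: absorbance at 405 nm, 0 and 120 min; Schedule: 1 h preincubation plus 2 h reaction at 25 °C.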
# Calb FLC – affects C. albicans growth with fluconazole; C. albicans CaCi-2 (fluconazole-resistant clinical isolate) + fluconazole, Alamar Blue growth, 48 h; growth inhibition, % (concentration not given with the values); 300,000 compounds, 0.57% hits;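 active = growth inhibition above about 58% in most replicates, limit read from the data, passing the limit was not always enough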;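 note: all wells also contain fluconazole at 8 µg/ml as a sub-toxic cotreatment; 0% = median of DMSO wells and 100% = median of geldanamycin control wells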
# GAA850 FXN act – increases GAA850 frataxin promoter reporter activity | activation, % at 6 µM | HEK293 lucGAA850 FXN promoter luciferase reporter, 24 h; percent of 10 µM SAHA response | AID 540364 | 360,000 compounds, 0.56% hits;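 active = activation above the average of all compounds screened plus 3 SD, cutoff fixed separately per campaign, cut at about 7.5% in these data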;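 note: 0% = DMSO wells and 100% = 10 µM SAHA wells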
# Neddylation inh – blocks human cullin neddylation; P61081+Q13564; TR-FRET cullin neddylation, biochemical; inhibition, % at 25 µM; 360,000 compounds, 0.58% hits; in the data active = inhibition above about 36%
# Target sequence (P61081 whole entry, looked up): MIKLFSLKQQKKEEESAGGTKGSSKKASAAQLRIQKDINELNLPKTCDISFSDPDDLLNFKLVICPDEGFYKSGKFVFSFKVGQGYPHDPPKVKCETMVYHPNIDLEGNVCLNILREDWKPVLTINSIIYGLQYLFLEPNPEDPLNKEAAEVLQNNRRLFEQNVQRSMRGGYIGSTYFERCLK
# Target sequence (Q13564 whole entry, looked up): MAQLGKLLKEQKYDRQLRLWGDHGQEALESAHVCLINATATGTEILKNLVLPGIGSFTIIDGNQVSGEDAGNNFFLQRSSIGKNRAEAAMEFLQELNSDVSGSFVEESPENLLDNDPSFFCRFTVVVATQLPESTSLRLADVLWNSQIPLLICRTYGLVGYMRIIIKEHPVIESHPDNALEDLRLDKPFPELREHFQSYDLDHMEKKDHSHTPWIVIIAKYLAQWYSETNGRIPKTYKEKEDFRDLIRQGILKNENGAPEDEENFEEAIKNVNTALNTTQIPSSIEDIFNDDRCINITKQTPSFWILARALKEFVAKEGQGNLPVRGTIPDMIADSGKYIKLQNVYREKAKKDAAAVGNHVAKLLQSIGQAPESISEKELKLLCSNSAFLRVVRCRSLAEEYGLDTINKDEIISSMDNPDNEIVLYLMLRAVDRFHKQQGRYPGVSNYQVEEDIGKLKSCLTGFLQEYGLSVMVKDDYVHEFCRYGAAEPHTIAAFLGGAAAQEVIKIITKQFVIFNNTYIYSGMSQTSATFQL
# * hit, by the source's call; x = no result given. Shown are actives, neighbours in structure and some others; about 1.9% of the full set was active somewhere.
SMILES,HIF act,proCasp7 act,procasp3 activ,Calb FLC,GAA850 FXN act,Neddylation inh
O=c1cc(-c2ccc(O)c(O)c2)oc2cc(O)cc(O)c12,5,-13,-3,-5,11*,-43
CCCCn1nnnc1C1(C)CCC(=O)N1Cc1cccnc1 (stereo not drawn),x,x,x,x,x,-8
CC(C)NC(=O)COC(=O)c1cccc(NS(=O)(=O)/C=C/c2ccccc2)c1,0,5,-1,103*,1,-5
O=C(COC(=O)c1ccccc1Cl)NCc1cccs1,x,x,x,x,-2,4
CCN1C(=O)[C@H]2[C@@H](c3ccc(C)cc3)N3C(=O)N(c4cccc(Cl)c4)C(=O)[C@@]3(Cc3ccccc3)[C@H]2C1=O,0,9,-6,16,-2,-12
COc1ccc(/C=N/NC(=O)c2ccc(Br)cc2)c(OC)c1,0,-5,-4,-8,2,19
Cc1cc(F)ccc1S(=O)(=O)Nc1ccccc1C(=O)Nc1ncn[nH]1,0,6,6,x,2,x
CC(C)C(NC(=O)C1(NC(=O)OCc2ccccc2)CCCC1)C(=O)O (stereo not drawn),x,x,x,x,3,-6
Cc1nn(Cc2ccccc2)c(C)c1NC(=O)c1cc(-c2ccco2)on1,0,9,1,18,0,4
COc1cc2ccccc2cc1C(=O)Nc1ccc(C)cc1,11*,0,-1,20,2,29
N#Cc1cc2c(nc1SCc1nc3ccccc3[nH]1)CCC2,1,-6,1,32,x,x
CC(=O)c1ccc(C(=O)N2CCCC(Nc3ccc(C(C)C)cc3)C2)s1 (stereo not drawn),13*,2,-1,3,0,-18
CCOc1ccc2[nH]c(C(=O)N/N=C/c3ccc(OC)cc3)cc2c1,0,x,x,50,-2,34
CCOC(=O)c1c(S(=O)(=O)N2CCCC2)c(C)n(C)c1C,48*,10,12,-5,-1,-1
CSc1nnc(-c2cccn(Cc3ccccc3)c2=O)o1,1,9,9,-3,2,x
C[C@@H]1CN([C@@H](C)CO)S(=O)(=O)c2ccc(Br)cc2O[C@H]1CN(C)Cc1ccccn1,x,x,x,x,0,-1
CCC(=O)N1c2ccc(S(=O)(=O)CCC(=O)N3CCn4c3nc3ccccc34)cc2CC1C (stereo not drawn),1,-12,-6,81*,0,3
CN1c2ccccc2SC2C(c3ccccc3)=NOC21 (stereo not drawn),x,x,x,x,x,-11
O=C(C[C@H]1C[C@@H]2c3cc(NC(=O)c4ccc5c(c4)OCO5)ccc3O[C@@H]2[C@H](CO)O1)NCc1cc(F)ccc1F,x,x,x,x,2,15
COc1ccc(-c2cc(C(=O)N3CCN(c4ncccn4)CC3)c3ccccc3n2)cc1OC,x,1,7,x,-5,51*
CCC1CCCCN1CCCNC(=O)Cn1cnc2sc(C)c(S(=O)(=O)N3CC(C)CC(C)C3)c2c1=O (stereo not drawn),1,5,-1,4,-1,-6
CC(C)C[C@@]12C(=O)N(c3cccc(Br)c3)C(=O)N1[C@H](c1ccc(Cl)cc1)[C@@H]1C(=O)N(C3CCCCC3)C(=O)[C@@H]12,0,13,1,10,3,-9
O=C(Nc1ccc(OCc2ccccc2Cl)cc1)c1cccnc1,-4,0,0,114*,-10,0
CCc1nc(Nc2ccncc2)c2oc3ccccc3c2n1,1,-6,0,85*,-5,42*
O=c1oc2cc([N+](=O)[O-])ccc2nc1/C=C(\O)c1cccc(Br)c1,16*,-12,-21,1,4,-29
SMILES,HIF act,proCasp7 act,procasp3 activ,Calb FLC,GAA850 FXN act,Neddylation inh
O=C(CC[C@H]1O[C@@H](n2cnc3c(NC(=O)c4ccccc4)ncnc32)[C@H](O)[C@@H]1O)N[C@@H](CO)Cc1c[nH]c2ccccc12,x,x,x,x,x,8
Cc1ccc(-c2cnc(C(O)c3ccc(Cl)cc3C)[nH]2)cc1 (stereo not drawn),x,x,x,x,-1,4
CCCn1nnnc1NC(=O)c1ccc2ccccc2c1,0,6,5,116*,2,3
COc1ccc(CNC(=O)C(c2ccco2)N(C(=O)c2snc(C(N)=O)c2N)c2ccccc2OC)cc1 (stereo not drawn),0,-403,-398,-3,-1,39*
O=[N+]([O-])c1ccc(COc2cccc(CN3CCOCC3)c2)cc1,x,x,x,x,0,-46
Oc1ccc(Nc2nc(-c3cccnc3)cs2)cc1,7,-4,-3,11,9.0*,-17
CCc1cc(-c2n[nH]c(C)c2-c2ccccc2Cl)c(O)cc1OC,2,4,3,86*,3,9
CCC(=O)NC(c1cccs1)c1cc([N+](=O)[O-])c2cccnc2c1O (stereo not drawn),6,-2,-10,86*,-1,-32
O=C(O)c1ccc(N/N=C/c2cn(Cc3ccc(F)cc3)c3ccccc23)cc1,1,-2,-11,-10,5,46*
O=C1C(O)CCN1Cc1ccccc1 (stereo not drawn),x,x,x,x,1,0
Cc1ccc(NC(=O)C2C(C(=O)O)C3C=CC2C32CC2)cc1 (stereo not drawn),1,-5,-11,79*,-5,-1
Cc1ccc(SCc2cc(=O)n3ccsc3n2)c(C)c1,2,5,-2,-7,x,x
COc1ccc(-c2ccc3c(c2)c(Sc2ccccc2)c(-c2ccccc2)n3C)cn1,x,x,x,x,x,-326
C=CCN(CC=C)S(=O)(=O)c1ccc(C(=O)Nc2nnc(COC)o2)cc1,0,-1,-1,114*,-3,14
COc1ccccc1-c1cc(C(F)(F)F)nc(S(=O)(=O)CCCC(=O)N2CCOCC2)n1,15*,-11,2,-3,0,37
O=C1[C@H]2[C@@H](c3ccc(Cl)cc3)N3C(=O)N(c4cccc(F)c4)C(=O)[C@@]3(Cc3ccc(Cl)cc3)[C@H]2C(=O)N1C1CCCCC1,-1,-4,2,1,0,3
CCc1c(C(=O)Nc2ccc(C)c(C)c2)[nH]c(C)c1C(C)=O,5,0,4,2,3,1
O=C(c1cccc(S(=O)(=O)Nc2ccccc2Cl)c1)N1CCC1,-2,8,-6,6,0,0
CS(=O)(=O)c1nc([N+](=O)[O-])nn1CCCc1ccccc1,-5,-2,-2,-1,3,-31
Cc1cc(/C=N/n2c(COc3ccccc3)nc3ccccc3c2=O)c(O)c([N+](=O)[O-])c1,15*,2,3,-13,1,-48
N/C(Cc1nc(-c2ccc(Br)cc2)cs1)=N\O,4,9,-5,99*,2,-34
CCOC(=O)C1CCCN(S(=O)(=O)c2ccc(-c3cc(C)no3)s2)C1 (stereo not drawn),0,-3,-1,14,-1,-6
COc1cnc(-c2ccccn2)nc1Sc1cccc(Cl)c1,-1,-1,5,91*,-1,-36
O=[N+]([O-])c1ccc2c(c1)[nH]c(=S)n2-c1ccccc1,0,-16,-13,85*,2,-23
